Columns and labels:
[1] = molecular target: T1, Adrenergic receptor alpha-1 (Rattus norvegicus, UniProt P15823+P23944+P43140); experiment: Displacement of [3H]prazosin from alpha1-adrenoceptor in Sprague-Dawley rat brain membranes after 45 mins by liquid scintillation counting; type: cell membranes, Membrane
T1 sequence (P15823 whole entry): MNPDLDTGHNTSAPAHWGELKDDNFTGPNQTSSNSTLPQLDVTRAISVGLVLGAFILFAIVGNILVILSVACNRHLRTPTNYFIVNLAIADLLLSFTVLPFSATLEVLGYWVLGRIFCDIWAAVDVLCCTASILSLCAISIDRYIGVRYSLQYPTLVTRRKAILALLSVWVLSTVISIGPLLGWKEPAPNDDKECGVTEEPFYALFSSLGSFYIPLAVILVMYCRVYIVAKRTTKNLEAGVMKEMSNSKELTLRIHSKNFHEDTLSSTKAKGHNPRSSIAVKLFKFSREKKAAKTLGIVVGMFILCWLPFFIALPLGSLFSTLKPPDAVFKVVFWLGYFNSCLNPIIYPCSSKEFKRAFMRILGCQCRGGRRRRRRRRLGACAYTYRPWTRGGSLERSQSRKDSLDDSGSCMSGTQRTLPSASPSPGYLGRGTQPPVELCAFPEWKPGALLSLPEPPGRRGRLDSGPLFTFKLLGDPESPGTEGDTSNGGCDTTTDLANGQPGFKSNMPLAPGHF
T1 sequence (P23944 whole entry): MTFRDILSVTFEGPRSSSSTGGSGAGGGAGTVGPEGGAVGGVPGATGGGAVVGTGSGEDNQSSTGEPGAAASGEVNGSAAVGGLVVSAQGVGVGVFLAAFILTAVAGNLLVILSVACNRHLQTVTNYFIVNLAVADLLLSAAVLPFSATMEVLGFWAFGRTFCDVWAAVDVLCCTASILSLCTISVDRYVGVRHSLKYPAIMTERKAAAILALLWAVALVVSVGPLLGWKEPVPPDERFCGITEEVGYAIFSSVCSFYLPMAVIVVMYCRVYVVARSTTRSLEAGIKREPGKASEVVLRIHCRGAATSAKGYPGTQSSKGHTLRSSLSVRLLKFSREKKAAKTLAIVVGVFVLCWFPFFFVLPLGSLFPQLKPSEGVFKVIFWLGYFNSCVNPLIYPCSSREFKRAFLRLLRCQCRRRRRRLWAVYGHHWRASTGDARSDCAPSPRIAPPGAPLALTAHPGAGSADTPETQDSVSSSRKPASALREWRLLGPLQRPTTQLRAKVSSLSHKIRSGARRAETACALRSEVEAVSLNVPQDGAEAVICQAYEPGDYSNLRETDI
T1 sequence (P43140 whole entry): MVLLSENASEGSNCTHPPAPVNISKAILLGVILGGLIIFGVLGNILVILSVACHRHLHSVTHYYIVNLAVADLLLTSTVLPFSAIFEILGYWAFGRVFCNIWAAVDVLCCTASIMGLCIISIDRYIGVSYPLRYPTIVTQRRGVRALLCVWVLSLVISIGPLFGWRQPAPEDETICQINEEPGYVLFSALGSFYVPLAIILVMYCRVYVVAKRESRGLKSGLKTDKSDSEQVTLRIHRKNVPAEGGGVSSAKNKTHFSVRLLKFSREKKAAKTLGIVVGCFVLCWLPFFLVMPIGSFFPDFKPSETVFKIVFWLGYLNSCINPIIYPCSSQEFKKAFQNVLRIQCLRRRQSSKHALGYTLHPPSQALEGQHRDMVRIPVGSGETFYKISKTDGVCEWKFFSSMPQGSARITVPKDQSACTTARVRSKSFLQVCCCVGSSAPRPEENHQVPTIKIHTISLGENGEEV
Procedure, shortened: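 Crude P2 membranes from brains of male Sprague-Dawley rats (250–280 g), 0.2–0.3 mg protein. Radioligand 1 nM [3H]RX821002 (α2) or [3H]prazosin (α1); 11 concentrations of compound, 0.1 nM–100 µM. Non-specific binding: 10 µM rauwolscine (α2) or 10 µM phenylephrine (α1). Triplicate incubation, RT, 45 min. PEI-soaked glass-fibre filtration, then scintillation counting. Ki by Cheng-Prusoff; 3–4 experiments, or one for low-affinity compounds.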

[2] = molecular target: T2, Alpha-2C adrenergic receptor (Homo sapiens, UniProt P18825); experiment: Displacement of [3H]RS-79948-197 from human alpha2C adrenoceptor expressed in CHO-K1 cells after 45 mins by liquid scintillation counting; type: cell-based
T2 sequence (P18825 whole entry): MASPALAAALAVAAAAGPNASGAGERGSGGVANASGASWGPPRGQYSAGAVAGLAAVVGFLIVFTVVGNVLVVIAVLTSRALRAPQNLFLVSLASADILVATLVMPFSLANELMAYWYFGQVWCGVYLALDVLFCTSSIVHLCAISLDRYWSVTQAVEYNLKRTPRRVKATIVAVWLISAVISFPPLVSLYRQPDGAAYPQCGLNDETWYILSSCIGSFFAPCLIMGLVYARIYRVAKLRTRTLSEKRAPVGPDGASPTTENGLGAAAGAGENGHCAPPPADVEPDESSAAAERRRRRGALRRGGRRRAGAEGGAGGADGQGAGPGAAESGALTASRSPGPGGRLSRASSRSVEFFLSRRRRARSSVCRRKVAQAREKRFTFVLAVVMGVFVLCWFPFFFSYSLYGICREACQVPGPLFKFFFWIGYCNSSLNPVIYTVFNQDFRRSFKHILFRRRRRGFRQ
Procedure, shortened: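 Membranes from CHO-K1 cells stably expressing each human α2-AR subtype (6–10 µg protein). Used 0.2 nM [3H]RS-79948-197 and 8 serial dilutions of competitor in 50 mM potassium phosphate, pH 7.4. Non-specific binding defined with 100 µM oxymetazoline. Filtration, then scintillation counting. Run in duplicate, at least 3 repeats. One-site nonlinear fit; IC50 converted to Ki by Cheng-Prusoff.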

Compound | Ki [1] [nM] | Ki [2] [nM]
Fc1ccc2cnn(N=C3NCCN3)c2c1 | 918.3 | 600
Fc1ccc2c(cnn2N=C2NCCN2)c1 | 2320 | 
Fc1ccc2cnn(CC3=NCCN3)c2c1 | 518.3 | 
Fc1cccc2cnn(N=C3NCCN3)c12 | 1625 | 1200
Fc1ccc2c(cnn2CC2=NCCN2)c1 | 476.3 | 

From ChEMBL document CHEMBL3351639, “Fluorinated analogues of marsanidine, a highly α2-AR/imidazoline I1 binding site-selective hypotensive agent. Synthesis and biological activities” (Eur J Med Chem, 2014)
